Measurements published in ChEMBL document CHEMBL1146368, “Development of selective inhibitors for anti-apoptotic Bcl-2 proteins from BHI-1” (Bioorg Med Chem, 2007).

Columns and labels:
Bcl-2-like protein 2 = molecular target: T1, Bcl-2-like protein 2 (Homo sapiens, UniProt Q92843); experiment: Displacement of Flu-Bak peptide from recombinant antiapoptotic Bcl-w protein by fluorescence polarization assay
T1 sequence (Q92843 whole entry): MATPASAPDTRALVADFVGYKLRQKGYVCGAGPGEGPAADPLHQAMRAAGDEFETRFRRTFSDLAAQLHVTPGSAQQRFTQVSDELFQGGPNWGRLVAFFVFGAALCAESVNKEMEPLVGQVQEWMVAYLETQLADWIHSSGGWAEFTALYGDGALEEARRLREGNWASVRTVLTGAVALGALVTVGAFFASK
Summary of the method: (§1)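 Recombinant Ni-NTA-purified proteins from E. coli ER2566 (Bcl-2 lacking transmembrane domain). Oregon Green-labelled Bak BH3 peptide (50 nM in premix) is preincubated 1 h at 23 °C with protein for 60% complex (Bcl-2 1000 nM, Bcl-XL 880 nM, Bcl-w 1200 nM) in PBS pH 7.0 with 1 mM DTT. This is added to compound from 3-fold DMSO stocks (0.014–10 mM), incubated 1 h at 23 °C, and polarization read. Peptide-only background is subtracted. Ki is from the Wang equation; triplicates, run twice.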

[1] = molecular target: Apoptosis regulator Bcl-2 (Homo sapiens, UniProt P10415); experiment: Displacement of Flu-Bak peptide from recombinant antiapoptotic Bcl2 protein by fluorescence polarization assay
Apoptosis regulator Bcl-2, sequence (P10415 whole entry, the tested form may be a part): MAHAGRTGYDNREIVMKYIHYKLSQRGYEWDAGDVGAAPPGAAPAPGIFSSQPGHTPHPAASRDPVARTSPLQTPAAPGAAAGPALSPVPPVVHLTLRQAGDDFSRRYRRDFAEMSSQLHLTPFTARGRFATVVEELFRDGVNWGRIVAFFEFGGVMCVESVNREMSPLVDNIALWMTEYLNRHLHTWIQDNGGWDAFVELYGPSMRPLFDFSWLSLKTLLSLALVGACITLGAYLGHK
Summary of the method: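 Recombinant Ni-NTA-purified proteins from E. coli ER2566 (Bcl-2 lacking transmembrane domain). This is added to compound from 3-fold DMSO stocks (0.014–10 mM), incubated 1 h at 23 °C, and polarization read. Peptide-only background is subtracted. Ki is from the Wang equation; triplicates, run twice.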

Homo sapiens [2] = organism: Homo sapiens; experiment: Selectivity for recombinant Bcl2 protein over recombinant Bcl-XL protein
[3] = Displacement of Flu-Bak peptide from recombinant antiapoptotic Bcl-XL protein by fluorescence polarization assay; design: species or system Homo sapiens; summary of the method: as §1
Homo sapiens [4] = organism: Homo sapiens; experiment: Selectivity for recombinant Bcl2 protein over recombinant Bcl-w protein
Homo sapiens [5] = organism: Homo sapiens; experiment: Selectivity for recombinant Bcl-XL protein over recombinant Bcl-2 protein
Homo sapiens [6] = organism: Homo sapiens; experiment: Selectivity for recombinant Bcl-w protein over recombinant Bcl-XL protein

In the case of `CCCC[C@H]1C(=O)O[C@H](C)[C@H](NC(=O)c2cccc(NC=O)c2O)C(=O)O[C@@H](C)[C@@H]1OC(=O)CC(C)C` [ANTIMYCIN A3], the Ki (Bcl-2-like protein 2) is reported as 127 µM and the Ki [1] is reported as 124 µM.
Work on `CCC/C(=C1/SC(=S)N([C@@H](Cc2ccccc2)C(=O)O)C1=O)c1ccccc1` yielded a Ki (Bcl-2-like protein 2) of 41.1 µM, a Ratio Ki (Homo sapiens [2]) of 2.33 and a Ki [1] of 12 µM. The Ki [3] was 27.9 µM.
For `O=C(O)[C@H](Cc1c[nH]c2ccccc12)N1C(=O)/C(=C/c2ccc(Br)cc2)SC1=S`, the Ki (Bcl-2-like protein 2) was 54.2 µM, the Ratio Ki (Homo sapiens [2]) was 11.5 and the Ki [1] was 2.85 µM. It also gave a Ki [3] of 32.8 µM.
`CC(C)C(C(=O)O)N1C(=O)/C(=C\c2ccc(Br)cc2)SC1=S` (stereo unspecified) gave a Ratio Ki (Homo sapiens [4]) of 2.85, a Ki (Bcl-2-like protein 2) of 124 µM and a Ki [1] of 43.4 µM. It also gave a Ki [3] of 133 µM.
Compound `C/C(=C1/SC(=S)N([C@@H](CC(C)C)C(=O)O)C1=O)c1ccccc1` has a Ratio Ki (Homo sapiens [4]) of 2.74, a Ki (Bcl-2-like protein 2) of 58.3 µM and a Ki [1] of 21.2 µM. For the same compound, the Ki [3] was 128 µM.
In the case of `CSCC[C@@H](C(=O)O)N1C(=O)/C(=C/c2ccc(Br)cc2)SC1=S`, the Ratio Ki (Homo sapiens [4]) is reported as 1.26, the Ki (Bcl-2-like protein 2) is reported as 88 µM and the Ki [1] is reported as 69.6 µM. For the same compound, the Ki [3] was 134 µM.
For `CC(C)C[C@@H](C(=O)O)N1C(=O)/C(=C(\c2ccccc2)c2ccc(-c3ccccc3)cc2)SC1=S`, the Ratio Ki (Homo sapiens [4]) was 3.58, the Ki (Bcl-2-like protein 2) was 6.98 µM and the Ki [1] was 1.95 µM. It also gave a Ki [3] of 8.7 µM.
Work on `COc1ccc2c(c[n+](C)c3c4cc5c(cc4ccc23)OCO5)c1OC` [CHELERYTHRINE CHLORIDE] yielded a Ki (Bcl-2-like protein 2) of 106 µM, a Ki [1] of 171 µM and a Ki [3] of 96 µM.
`O=C(O)CC[C@@H](C(=O)O)N1C(=O)/C(=C/c2ccc(Br)cc2)SC1=S` gave a Ratio Ki (Homo sapiens [4]) of 1.91, a Ki (Bcl-2-like protein 2) of 610 µM and a Ki [1] of 320 µM. It also gave a Ki [3] of 848 µM.
`CC(C)C[C@@H](C(=O)O)N1C(=O)C(=C(c2ccccc2)c2ccccc2)SC1=S` gave a Ratio Ki (Homo sapiens [4]) of 1.07, a Ki (Bcl-2-like protein 2) of 61.9 µM and a Ki [1] of 57.8 µM. For the same compound, the Ki [3] was 68.8 µM.
Compound `Cc1cc2c(C(C)C)c(O)c(O)c(C=O)c2c(O)c1-c1c(C)cc2c(C(C)C)c(O)c(O)c(C=O)c2c1O` [GOSSYPOL] has a Ki (Bcl-2-like protein 2) of 17.7 µM and a Ki [3] of 24.7 µM.
In the case of `CC(C)C[C@@H](C(=O)O)N1C(=O)/C(=C/c2ccc(Br)cc2)SC1=S`, the Ratio Ki (Homo sapiens [5]) is reported as 2.48, the Ki (Bcl-2-like protein 2) is reported as 31.2 µM and the Ki [1] is reported as 7.43 µM. The Ki [3] was 2.99 µM.
With `C[C@@H](C(=O)O)N1C(=O)/C(=C/c2ccc(Br)cc2)SC1=S` the Ratio Ki (Homo sapiens [4]) was 2.11, the Ki (Bcl-2-like protein 2) was 243 µM and the Ki [1] was 115 µM. It also gave a Ki [3] of 374 µM.
`O=C(O)[C@H](Cc1ccccc1)N1C(=O)/C(=C/c2ccc(Br)cc2)SC1=S` gave a Ratio Ki (Homo sapiens [5]) of 2.65, a Ki (Bcl-2-like protein 2) of 21.5 µM and a Ki [1] of 14.2 µM. It also gave a Ki [3] of 5.35 µM.
For `C=CCOC(=O)[C@H](C)N1C(=O)/C(=C/c2ccc(Br)cc2)SC1=S`, the Ki (Bcl-2-like protein 2) was over 1000 µM, the Ratio Ki (Homo sapiens [2]) was 1.4 and the Ki [1] was 192 µM. The Ki [3] was 268 µM.
For `CCC/C(=C1/SC(=S)N([C@@H](CC(C)C)C(=O)O)C1=O)c1ccccc1`, the Ratio Ki (Homo sapiens [4]) was 1.79, the Ki (Bcl-2-like protein 2) was 24.1 µM and the Ki [1] was 13.5 µM. It also gave a Ki [3] of 41.3 µM.
Compound `C[C@@H](C(=O)N1CCOCC1)N1C(=O)/C(=C/c2ccc(Br)cc2)SC1=S` has a Ratio Ki (Homo sapiens [4]) of 2.01, a Ki (Bcl-2-like protein 2) of 146 µM and a Ki [1] of 70 µM. For the same compound, the Ki [3] was 228 µM.
`C=CCOC(=O)[C@H](Cc1ccccc1)N1C(=O)/C(=C/c2ccc(Br)cc2)SC1=S` gave a Ki (Bcl-2-like protein 2) of 56.8 µM, a Ratio Ki (Homo sapiens [6]) of 4.29 and a Ki [1] of over 1000 µM. It also gave a Ki [3] of 244 µM.
`C=CCOC(=O)[C@H](Cc1ccccc1)N1C(=O)C(=C(c2ccccc2)c2ccccc2)SC1=S` gave a Ki (Bcl-2-like protein 2) of 116 µM, a Ratio Ki (Homo sapiens [6]) of 1.52 and a Ki [1] of 260 µM. It also gave a Ki [3] of 176 µM.
